Consider six molecules from ChEMBL document CHEMBL2429736, “Calix[4]arene methylenebisphosphonic acids as inhibitors of protein tyrosine phosphatase 1B” (Bioorg Med Chem Lett, 2013).

Calls of active or inactive are those of the source. The rule behind the calls is not given here.

The target of assay [1] is T1, Tyrosine-protein phosphatase non-receptor type 11 (Homo sapiens, UniProt Q06124).
T1 sequence (Q06124 whole entry): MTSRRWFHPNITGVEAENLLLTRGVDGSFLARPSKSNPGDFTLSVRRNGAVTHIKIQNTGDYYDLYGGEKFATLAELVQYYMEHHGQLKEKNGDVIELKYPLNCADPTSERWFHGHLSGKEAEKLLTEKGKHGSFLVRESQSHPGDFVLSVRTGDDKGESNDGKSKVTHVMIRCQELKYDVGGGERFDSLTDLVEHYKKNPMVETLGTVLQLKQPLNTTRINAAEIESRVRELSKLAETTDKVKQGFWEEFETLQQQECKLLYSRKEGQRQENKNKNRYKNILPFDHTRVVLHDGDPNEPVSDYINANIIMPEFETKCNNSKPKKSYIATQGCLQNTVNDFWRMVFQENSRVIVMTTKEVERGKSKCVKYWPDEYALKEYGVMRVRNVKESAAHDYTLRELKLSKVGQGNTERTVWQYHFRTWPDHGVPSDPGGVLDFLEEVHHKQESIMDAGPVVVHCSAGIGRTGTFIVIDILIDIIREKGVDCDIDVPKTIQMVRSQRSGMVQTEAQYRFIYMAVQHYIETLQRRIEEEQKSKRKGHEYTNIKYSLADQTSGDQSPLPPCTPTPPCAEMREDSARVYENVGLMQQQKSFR
Put plainly: Inhibition of SHP2 (unknown origin) assessed as p-nitrophenyl phosphate conversion to p-nitrophenol after 10 mins by spectrophotometric analysis. The method, boiled down:
(§1)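 p-Nitrophenyl phosphate substrate at 2 mM for TC-PTP and LAR, 1 mM for PTPbeta, 5 mM for CD45, 7 mM for SHP2. p-Nitrophenol release followed. IC50 read from dose-dependent curve as the concentration giving 50% activity after 10 min incubation.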

Assay [2] deals with Receptor-type tyrosine-protein phosphatase F (Homo sapiens, UniProt P10586). Put plainly: Inhibition of LAR (unknown origin) assessed as p-nitrophenyl phosphate conversion to p-nitrophenol after 10 mins by spectrophotometric analysis. The method, boiled down:
as §1

For assay [3], the target named is Receptor-type tyrosine-protein phosphatase beta (Homo sapiens, UniProt P23467). Put plainly: Inhibition of PTPbeta (unknown origin) assessed as p-nitrophenyl phosphate conversion to p-nitrophenol after 10 mins by spectrophotometric analysis. The method, boiled down: as §1
Chain of Receptor-type tyrosine-protein phosphatase beta (P23467 whole entry): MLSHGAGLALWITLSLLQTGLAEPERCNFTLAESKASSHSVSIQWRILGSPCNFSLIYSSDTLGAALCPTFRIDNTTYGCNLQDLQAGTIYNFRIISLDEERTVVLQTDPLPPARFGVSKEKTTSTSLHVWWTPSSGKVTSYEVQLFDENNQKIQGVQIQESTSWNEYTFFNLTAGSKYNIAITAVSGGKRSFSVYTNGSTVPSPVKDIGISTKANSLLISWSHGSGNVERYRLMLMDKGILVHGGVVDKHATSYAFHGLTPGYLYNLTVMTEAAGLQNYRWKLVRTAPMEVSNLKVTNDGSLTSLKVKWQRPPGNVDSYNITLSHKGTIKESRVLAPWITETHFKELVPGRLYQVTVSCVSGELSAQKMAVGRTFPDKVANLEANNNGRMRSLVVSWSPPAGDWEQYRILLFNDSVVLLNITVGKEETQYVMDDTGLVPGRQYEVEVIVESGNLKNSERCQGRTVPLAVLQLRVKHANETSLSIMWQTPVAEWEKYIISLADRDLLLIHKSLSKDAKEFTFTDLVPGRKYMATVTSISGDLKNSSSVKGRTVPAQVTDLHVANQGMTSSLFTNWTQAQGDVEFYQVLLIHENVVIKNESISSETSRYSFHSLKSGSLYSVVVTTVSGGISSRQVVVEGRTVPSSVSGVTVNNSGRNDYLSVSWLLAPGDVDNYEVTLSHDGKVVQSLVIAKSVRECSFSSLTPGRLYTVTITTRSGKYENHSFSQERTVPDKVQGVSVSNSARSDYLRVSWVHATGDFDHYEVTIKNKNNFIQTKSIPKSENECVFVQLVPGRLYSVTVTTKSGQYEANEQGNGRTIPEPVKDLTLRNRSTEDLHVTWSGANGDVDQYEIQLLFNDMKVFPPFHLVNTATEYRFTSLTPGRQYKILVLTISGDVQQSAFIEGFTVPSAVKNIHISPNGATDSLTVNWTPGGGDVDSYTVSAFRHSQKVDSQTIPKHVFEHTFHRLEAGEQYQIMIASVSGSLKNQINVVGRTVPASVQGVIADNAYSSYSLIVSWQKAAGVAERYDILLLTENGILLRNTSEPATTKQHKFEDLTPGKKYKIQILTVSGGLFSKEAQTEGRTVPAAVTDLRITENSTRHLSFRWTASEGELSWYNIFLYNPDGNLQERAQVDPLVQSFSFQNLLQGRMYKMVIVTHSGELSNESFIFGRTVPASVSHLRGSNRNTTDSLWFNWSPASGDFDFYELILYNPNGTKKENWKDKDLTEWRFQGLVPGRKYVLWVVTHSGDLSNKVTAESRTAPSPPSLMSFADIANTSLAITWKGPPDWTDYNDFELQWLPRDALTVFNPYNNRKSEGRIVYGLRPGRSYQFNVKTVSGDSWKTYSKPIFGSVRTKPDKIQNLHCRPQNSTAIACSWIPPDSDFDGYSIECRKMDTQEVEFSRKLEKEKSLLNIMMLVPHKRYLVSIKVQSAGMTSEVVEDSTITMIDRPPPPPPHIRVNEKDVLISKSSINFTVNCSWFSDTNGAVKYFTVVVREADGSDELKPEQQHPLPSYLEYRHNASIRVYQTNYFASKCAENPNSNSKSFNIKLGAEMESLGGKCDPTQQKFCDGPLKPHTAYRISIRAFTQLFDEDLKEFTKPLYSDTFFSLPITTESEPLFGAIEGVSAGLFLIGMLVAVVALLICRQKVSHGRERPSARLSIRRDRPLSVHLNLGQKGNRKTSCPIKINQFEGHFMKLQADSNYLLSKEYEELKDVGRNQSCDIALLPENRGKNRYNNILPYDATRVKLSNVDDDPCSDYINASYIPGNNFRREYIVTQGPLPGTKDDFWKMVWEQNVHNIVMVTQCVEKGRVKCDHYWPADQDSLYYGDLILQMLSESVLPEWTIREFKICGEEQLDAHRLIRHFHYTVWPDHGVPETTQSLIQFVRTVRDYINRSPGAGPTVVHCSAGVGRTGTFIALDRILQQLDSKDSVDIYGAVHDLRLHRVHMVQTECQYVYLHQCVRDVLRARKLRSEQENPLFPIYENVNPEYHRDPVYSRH
Assay [4] concerns the target T2, Tyrosine-protein phosphatase non-receptor type 1 (Homo sapiens, UniProt P18031).
T2 sequence (P18031 whole entry): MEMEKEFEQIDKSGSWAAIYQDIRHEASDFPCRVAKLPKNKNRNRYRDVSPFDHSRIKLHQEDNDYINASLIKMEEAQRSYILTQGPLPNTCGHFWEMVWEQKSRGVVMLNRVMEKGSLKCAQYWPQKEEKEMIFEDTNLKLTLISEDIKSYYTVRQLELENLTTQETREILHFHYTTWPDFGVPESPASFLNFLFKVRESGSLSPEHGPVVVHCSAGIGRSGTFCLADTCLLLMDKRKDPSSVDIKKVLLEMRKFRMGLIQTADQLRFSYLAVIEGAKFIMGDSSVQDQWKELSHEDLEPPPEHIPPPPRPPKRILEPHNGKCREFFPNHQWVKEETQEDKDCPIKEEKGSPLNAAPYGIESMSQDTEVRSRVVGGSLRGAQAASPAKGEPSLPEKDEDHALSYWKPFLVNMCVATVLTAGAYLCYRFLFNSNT
The experiment in a line: Inhibition of recombinant full length PTP1B (unknown origin) assessed as p-nitrophenyl phosphate conversion to p-nitrophenol after 10 mins by spectrophotometric analysis. The method, boiled down: (§2)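 Recombinant full-length PTP1B (5 nM final) in 50 mM Bis-Tris pH 7.2, 100 mM NaCl, 1 mM DTT, 2 mM EDTA, 1 vol % DMSO, 2 mM p-nitrophenyl phosphate plus inhibitor. Mixture preincubated 5 min at 37 C, started by adding enzyme. p-Nitrophenol release followed. IC50 taken from dose-response curve as 50% activity loss after 10 min.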

In assay [5] the target is T3, Receptor-type tyrosine-protein phosphatase C (Homo sapiens, UniProt P08575).
T3 sequence (P08575 whole entry): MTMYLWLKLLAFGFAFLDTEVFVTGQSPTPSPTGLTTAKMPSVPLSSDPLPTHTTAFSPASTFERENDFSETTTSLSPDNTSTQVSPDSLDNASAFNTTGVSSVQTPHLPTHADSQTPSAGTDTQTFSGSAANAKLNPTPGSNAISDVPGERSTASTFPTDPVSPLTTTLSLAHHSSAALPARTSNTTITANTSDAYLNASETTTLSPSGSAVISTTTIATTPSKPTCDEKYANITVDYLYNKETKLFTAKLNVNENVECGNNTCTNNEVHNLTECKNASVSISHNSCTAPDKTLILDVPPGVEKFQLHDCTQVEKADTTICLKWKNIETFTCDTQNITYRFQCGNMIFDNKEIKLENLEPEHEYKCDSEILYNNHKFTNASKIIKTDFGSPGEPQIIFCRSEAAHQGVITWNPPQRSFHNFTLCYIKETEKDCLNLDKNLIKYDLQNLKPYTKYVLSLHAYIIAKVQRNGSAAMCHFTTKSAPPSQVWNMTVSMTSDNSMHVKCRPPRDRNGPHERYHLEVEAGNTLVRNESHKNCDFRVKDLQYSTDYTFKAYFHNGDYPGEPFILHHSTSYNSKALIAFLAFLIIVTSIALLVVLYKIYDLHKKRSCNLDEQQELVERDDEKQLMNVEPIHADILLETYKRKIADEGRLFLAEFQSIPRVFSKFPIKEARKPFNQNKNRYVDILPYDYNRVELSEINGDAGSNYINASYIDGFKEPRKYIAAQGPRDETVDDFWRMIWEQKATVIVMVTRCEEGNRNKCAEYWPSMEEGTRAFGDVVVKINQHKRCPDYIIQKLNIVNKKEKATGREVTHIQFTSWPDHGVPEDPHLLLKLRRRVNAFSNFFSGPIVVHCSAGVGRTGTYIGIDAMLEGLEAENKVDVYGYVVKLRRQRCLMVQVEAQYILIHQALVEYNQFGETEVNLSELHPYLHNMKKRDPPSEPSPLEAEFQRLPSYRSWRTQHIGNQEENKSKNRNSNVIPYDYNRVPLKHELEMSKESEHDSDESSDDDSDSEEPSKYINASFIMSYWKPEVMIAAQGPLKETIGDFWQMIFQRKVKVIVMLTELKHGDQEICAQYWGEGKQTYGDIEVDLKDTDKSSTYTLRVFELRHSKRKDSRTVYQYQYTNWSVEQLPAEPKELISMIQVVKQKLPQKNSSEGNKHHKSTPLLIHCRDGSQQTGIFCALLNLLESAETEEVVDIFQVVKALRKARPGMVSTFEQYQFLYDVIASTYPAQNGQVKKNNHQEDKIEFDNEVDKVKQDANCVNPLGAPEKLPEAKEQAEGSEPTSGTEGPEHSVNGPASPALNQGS
Put plainly: Inhibition of CD45 (unknown origin) assessed as p-nitrophenyl phosphate conversion to p-nitrophenol after 10 mins by spectrophotometric analysis. The method, boiled down: as §1

The target of assay [6] is T2, Tyrosine-protein phosphatase non-receptor type 1. The experiment in a line: Inhibition of recombinant truncated PTP1B (unknown origin) using pTyr1146 as substrate assessed as inorganic phosphate level after 20 mins by spectrophotometric analysis. The method, boiled down:
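Truncated recombinant PTP1B (40 nM) with 0.075 mM pTyr1146 in 50 mM Bis-Tris pH 7.2, 1.1 mM DTT, 0.1 M NaCl, 1 mM EDTA. Reaction started with enzyme, run 20 min at 37 C, stopped with malachite green, held 10 min at 37 C. Phosphate read at 620 nm against standard curve, corrected for no-enzyme, no-substrate and inhibitor blanks.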

Assay [7] deals with T4, Tyrosine-protein phosphatase non-receptor type 2 (Homo sapiens, UniProt P17706).
T4 sequence (P17706 whole entry): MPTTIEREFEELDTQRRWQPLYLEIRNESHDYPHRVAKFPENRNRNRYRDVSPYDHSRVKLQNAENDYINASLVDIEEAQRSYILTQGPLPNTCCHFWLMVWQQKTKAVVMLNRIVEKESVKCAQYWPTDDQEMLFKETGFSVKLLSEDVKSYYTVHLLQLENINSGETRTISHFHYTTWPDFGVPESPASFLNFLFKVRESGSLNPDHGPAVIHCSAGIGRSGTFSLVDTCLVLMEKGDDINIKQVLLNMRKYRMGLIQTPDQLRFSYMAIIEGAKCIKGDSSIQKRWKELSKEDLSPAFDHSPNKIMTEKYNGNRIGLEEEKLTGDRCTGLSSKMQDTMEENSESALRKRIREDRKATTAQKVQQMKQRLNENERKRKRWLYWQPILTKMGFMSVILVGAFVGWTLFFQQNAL
The experiment in a line: Inhibition of TCPTP (unknown origin) assessed as p-nitrophenyl phosphate conversion to p-nitrophenol after 10 mins by spectrophotometric analysis. The method, boiled down:
as §1

Assay [8] addresses T5, Tyrosine-protein phosphatase non-receptor type 1 (Homo sapiens) (UniProt P18031).
T5 sequence (whole entry): T2 sequence (P18031 whole entry)
The following applies: 50 uM.

In assay [9] the target is T5, Tyrosine-protein phosphatase non-receptor type 1 (Homo sapiens). The experiment in a line: Inhibition of recombinant full length PTP1B (unknown origin) assessed as p-nitrophenyl phosphate conversion to p-nitrophenol by spectrophotometric analysis. As to conditions: TDE = time-dependent effect. The method, boiled down:
as §2

In assay [10] the target is T6, Tyrosine-protein phosphatase non-receptor type 2 (Homo sapiens) (UniProt P17706).
T6 sequence (whole entry): T4 sequence (P17706 whole entry)
Put plainly: Inhibition of TCPTP (unknown origin) assessed as p-nitrophenyl phosphate conversion to p-nitrophenol by spectrophotometric analysis. As to conditions: TDE = time-dependent effect.

Assay [11] concerns the target T2, Tyrosine-protein phosphatase non-receptor type 1. Put plainly: Reversible inhibition of recombinant full length PTP1B (unknown origin) assessed as p-nitrophenyl phosphate conversion to p-nitrophenol after 10 mins by spectrophotometric analysis. The method, boiled down: as §2
Assay [12] is filed under the species Homo sapiens. The experiment in a line: Selectivity ratio of IC50 for TCPTP (unknown origin) to IC50 for recombinant full length PTP1B (unknown origin).
Assay [13] is filed under the species Homo sapiens. The experiment in a line: Selectivity ratio of IC50 for CD45 (unknown origin) to IC50 for recombinant full length PTP1B (unknown origin).
The target in assay [14] is T2, Tyrosine-protein phosphatase non-receptor type 1. The experiment in a line: Competitive inhibition of recombinant full length PTP1B (unknown origin) assessed as p-nitrophenyl phosphate conversion to p-nitrophenol by Lineweaver-Burk plot analysis.
Assay [15] deals with T5, Tyrosine-protein phosphatase non-receptor type 1 (Homo sapiens). Put plainly: Inhibition of recombinant full length PTP1B (unknown origin) assessed as p-nitrophenyl phosphate conversion to p-nitrophenol up to 20 uM after 10 mins by spectrophotometric analysis. The method in brief: as §2

Chain of Receptor-type tyrosine-protein phosphatase F (P10586 whole entry): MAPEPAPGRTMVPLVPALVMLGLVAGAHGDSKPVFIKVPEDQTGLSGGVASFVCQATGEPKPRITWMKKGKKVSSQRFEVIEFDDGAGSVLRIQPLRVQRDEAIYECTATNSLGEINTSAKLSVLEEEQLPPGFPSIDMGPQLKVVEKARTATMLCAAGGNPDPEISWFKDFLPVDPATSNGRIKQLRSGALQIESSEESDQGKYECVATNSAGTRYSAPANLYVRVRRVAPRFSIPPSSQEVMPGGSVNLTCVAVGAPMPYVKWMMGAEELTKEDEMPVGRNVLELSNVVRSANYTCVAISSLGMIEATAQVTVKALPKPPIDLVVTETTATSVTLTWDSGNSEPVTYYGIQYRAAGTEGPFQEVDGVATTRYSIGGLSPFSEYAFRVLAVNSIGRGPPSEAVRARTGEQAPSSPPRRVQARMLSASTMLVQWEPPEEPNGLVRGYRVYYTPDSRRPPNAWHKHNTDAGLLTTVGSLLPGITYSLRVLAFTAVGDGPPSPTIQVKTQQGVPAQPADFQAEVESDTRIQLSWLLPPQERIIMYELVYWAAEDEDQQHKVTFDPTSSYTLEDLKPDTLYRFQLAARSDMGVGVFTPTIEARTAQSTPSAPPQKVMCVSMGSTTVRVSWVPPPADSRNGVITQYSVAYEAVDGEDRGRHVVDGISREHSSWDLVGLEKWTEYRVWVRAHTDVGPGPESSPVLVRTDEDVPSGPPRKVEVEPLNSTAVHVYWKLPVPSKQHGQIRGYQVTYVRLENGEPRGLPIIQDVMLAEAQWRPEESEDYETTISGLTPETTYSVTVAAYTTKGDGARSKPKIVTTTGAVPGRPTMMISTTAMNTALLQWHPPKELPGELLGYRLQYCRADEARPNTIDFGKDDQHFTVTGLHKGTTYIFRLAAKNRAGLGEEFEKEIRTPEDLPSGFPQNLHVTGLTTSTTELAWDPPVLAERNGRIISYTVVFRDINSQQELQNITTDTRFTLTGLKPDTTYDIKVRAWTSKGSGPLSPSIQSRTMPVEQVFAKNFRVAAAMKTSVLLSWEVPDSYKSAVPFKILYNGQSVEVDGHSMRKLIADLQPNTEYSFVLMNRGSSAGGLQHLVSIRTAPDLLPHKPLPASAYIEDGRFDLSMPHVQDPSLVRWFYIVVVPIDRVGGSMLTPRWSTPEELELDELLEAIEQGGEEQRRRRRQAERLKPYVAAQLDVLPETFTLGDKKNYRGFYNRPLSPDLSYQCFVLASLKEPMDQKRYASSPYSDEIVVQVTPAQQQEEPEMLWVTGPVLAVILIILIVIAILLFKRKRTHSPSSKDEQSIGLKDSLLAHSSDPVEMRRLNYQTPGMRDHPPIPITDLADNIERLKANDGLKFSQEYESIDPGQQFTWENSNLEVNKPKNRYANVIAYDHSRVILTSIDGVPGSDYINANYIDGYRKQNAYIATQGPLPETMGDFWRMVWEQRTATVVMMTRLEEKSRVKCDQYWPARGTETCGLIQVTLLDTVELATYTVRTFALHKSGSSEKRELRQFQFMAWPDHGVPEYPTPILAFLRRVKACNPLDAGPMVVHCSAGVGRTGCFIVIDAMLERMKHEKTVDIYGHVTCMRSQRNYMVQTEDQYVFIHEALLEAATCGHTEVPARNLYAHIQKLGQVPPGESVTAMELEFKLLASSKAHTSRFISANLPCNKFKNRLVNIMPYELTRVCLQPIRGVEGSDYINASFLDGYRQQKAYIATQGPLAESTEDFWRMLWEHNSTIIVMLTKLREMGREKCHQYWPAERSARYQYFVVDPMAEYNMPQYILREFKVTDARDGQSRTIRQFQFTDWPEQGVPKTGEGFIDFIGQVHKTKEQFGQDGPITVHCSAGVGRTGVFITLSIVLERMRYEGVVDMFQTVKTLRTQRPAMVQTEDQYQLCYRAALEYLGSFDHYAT

What is called IC50 is the concentration at which inhibition is half-maximal. As to `CCCOc1c2cccc1Cc1cc(C(O)(P(=O)(O)O)P(=O)(O)O)cc(c1O)Cc1cccc(c1OCCC)Cc1cc(C(O)(P(=O)(O)O)P(=O)(O)O)cc(c1O)C2`, the IC50 in [1] is 9.2 µM; in assay [2], more than 100 µM; in assay [3] it was 12 µM; in assay [4], 8.3 µM; in assay [5], 59 µM; in assay [6], 7.3 µM. For the same molecule, in assay [7], the IC50 turned out to be 22 µM.
For `NCCCC(O)(P(=O)(O)O)P(=O)(O)O`, the inhibition result in assay [8] was “inactive”.
As a reminder, the Ki is the dissociation constant of the complex between target and ligand, obtained from inhibition or displacement. `CCCOc1c2cccc1Cc1cc(C(O)(P(=O)(O)O)P(=O)(O)O)cc(c1O)Cc1cccc(c1OCCC)Cc1cccc(c1O)C2`: the concentration for half-maximal inhibition (IC50) in [1] was 3.4 µM; in [2] it was not below 100 µM; in [3] it was 18 µM; in [4], 1.9 µM; in assay [5], 8.4 µM; in [6], 4.1 µM. Further, the IC50 in assay [7] is 27 µM. Moreover, the inhibition result in assay [9] and in assay [10] was “tde” throughout. Besides, the Ki in [11] stood at 0.68 µM. Besides, the Ratio IC50 in the assay listed under Homo sapiens [12] is 14; in the assay listed under Homo sapiens [13], 4.
`CCCOc1c2cccc1Cc1cc(C(P(=O)(O)O)P(=O)(O)O)cc(c1O)Cc1cccc(c1OCCC)Cc1cc(C(P(=O)(O)O)P(=O)(O)O)cc(c1O)C2`: the half-inhibitory concentration (IC50) in assay [1] was 2.6 µM; in [2], more than 100 µM; in assay [4] it was 2.5 µM; in assay [5], 22 µM; in [6], 3.9 µM; in assay [7] it was 4.9 µM.
Regarding `CCCOc1c2cccc1Cc1cc(C(P(=O)(O)O)P(=O)(O)O)cc(c1O)Cc1cccc(c1OCCC)Cc1cccc(c1O)C2`, the IC50 in assay [1] was 1.8 µM; in assay [2], more than 100 µM; in [3], 13 µM; in [4], 1.2 µM; in assay [5], 5.7 µM; in assay [6] it was 3.7 µM. Further, in assay [7], the IC50 is 9.3 µM. Moreover, the inhibition result in [9] and in [10] was “tde” in each case. Besides, the figures for the Ki in assay [11] and in assay [14] were 0.74 µM and 0.98 µM, respectively. Besides, the Ratio IC50 stood at 8 in the assay listed under Homo sapiens [12] and 4 in the assay filed under Homo sapiens [13].
As for `CCCOc1c2cccc1Cc1cccc(c1O)Cc1cccc(c1OCCC)Cc1cccc(c1O)C2`, in assay [15], the inhibition entry is “inactive”.
